pIC50: −log10 of the molar value. Active and inactive are the calls of the source. No cut-off for these calls is given here.
What was measured:
Mus musculus [1] = experiment: Antiinflammatory activity in oxazolone-induced Balb/c mouse model of atopic dermatitis assessed as reduction of hyperplasia at 50 mg/kg, po BID administered 30 mins prior to oxazolone challenge for 3 weeks by hematoxylin and eosin staining based histopathological analysis; assay type: functional, organism-based
Histamine H4 receptor [2] = biological target: T1, Histamine H4 receptor (Mus musculus, UniProt Q91ZY2); experiment: Antagonist activity at recombinant mouse histamine H4 receptor expressed in CHO-K1 cells assessed as inhibition of R-alpha-methylhistamine induced stimulation of [35S]-GTPgammaS binding by scintillation proximity assay; assay type: functional, cell membranes, Cell membrane
T1 sequence (Q91ZY2 whole entry): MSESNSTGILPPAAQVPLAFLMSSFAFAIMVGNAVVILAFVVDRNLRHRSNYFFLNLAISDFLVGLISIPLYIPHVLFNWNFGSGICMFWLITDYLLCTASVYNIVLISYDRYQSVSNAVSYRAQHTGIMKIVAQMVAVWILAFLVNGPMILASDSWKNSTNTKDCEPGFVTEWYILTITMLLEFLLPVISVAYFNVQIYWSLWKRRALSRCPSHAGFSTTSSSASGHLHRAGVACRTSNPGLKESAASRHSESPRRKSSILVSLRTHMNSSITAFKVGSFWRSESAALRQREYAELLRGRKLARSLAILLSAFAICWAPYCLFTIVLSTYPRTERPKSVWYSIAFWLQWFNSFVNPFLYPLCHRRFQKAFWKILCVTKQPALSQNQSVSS
Method in brief: (§1)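 GTPγ35S binding on recombinant mouse H4R, run by an outside contractor. R-α-methylhistamine served as reference agonist and thioperamide as reference antagonist.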

[3] = AUC (all) in ICR mouse at 10 mg/kg, po measured upto 24 hrs by LC-MS/MS analysis; assay type: ADME, organism-based; design: route oral, dose 10 mg/kg, time <=24; conditions: in vivo
Method in brief: (§2)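 Female ICR mice, n=3 per group, given test compound orally. Blood sampled at 0.5, 1, 2, 4, 7 and 24 h post dose; plasma levels quantified by LC-MS/MS. Parameters from non-compartmental analysis.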

Histamine H4 receptor [4] = biological target: T1, Histamine H4 receptor; experiment: Displacement of [3H]-histamine from recombinant mouse histamine H4 receptor expressed in CHO-K1 cell membranes measured after 30 mins by microbeta scintillation counting method; design: species or system Cell membrane
Method in brief: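 Competitive binding on CHO-K1 membranes expressing human H3R ([3H]Nα-methylhistamine) or mouse H4R ([3H]histamine). Run in 50 mM Tris-HCl pH 7.4 for 30 min at 27 °C, then filtered onto 0.5% PEI-treated glass fiber and washed three times with ice-cold buffer. Bound radioactivity read by liquid scintillation counting.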

Histamine H4 receptor [5] = biological target: T2, Histamine H4 receptor (Homo sapiens, UniProt Q9H3N8); experiment: Antagonist activity at recombinant human histamine H4 receptor expressed in CHO-K1 cells assessed as inhibition of R-alpha-methylhistamine induced stimulation of [35S]-GTPgammaS binding by scintillation proximity assay; assay type: functional, cell membranes, Cell membrane
Method in brief: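 Functional [35S]GTPγS binding on recombinant human H4R. Antagonism was measured against the reference agonist R-α-methylhistamine, with JNJ10191584 as the reference antagonist. Run by a contract lab.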

[6] = biological target: T3, Histamine H4 receptor (Mus musculus) (UniProt Q91ZY2); experiment: Agonist activity at recombinant mouse histamine H4 receptor expressed in CHO-K1 cells assessed as stimulation of [35S]-GTPgammaS binding by scintillation proximity assay; assay type: functional, cell membranes; conditions: Cell membrane; method in brief: as §1
T3 sequence (whole entry): T1 sequence (Q91ZY2 whole entry)

[7] = AUC (all) in ICR mouse at 2 mg/kg, po measured upto 24 hrs by LC-MS/MS analysis; assay type: ADME, organism-based; design: route oral, dose 2 mg/kg, time <=24; conditions: in vivo; method in brief: as §2
Mus musculus [8] = experiment: Anti-pruritus activity in ICR mouse with histamine-induced itching assessed as reduction of scratching bouts at 50 mg/kg, po administered 30 mins prior to histamine challenge and measured upto 20 mins; assay type: functional; conditions: 50 min
Method in brief: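 Female ICR mice (n=8-10 per group), back skin clipped 24 h before. Oral dose in 20% hydroxypropyl-β-cyclodextrin given 30 min before intradermal pruritogen in saline: histamine 300 nmol, substance P 100 nmol or C48/80 100 µg. Scratching bouts counted from video for 20 min after injection. Mean ± S.E.M., Student's t-test.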

[9] = biological target: Histamine H1 receptor (Homo sapiens) (UniProt P35367); experiment: Displacement of [3H]pyrilamine from recombinant human histamine H1 receptor after 60 mins by scintillation counting analysis
[10] = Cmax in ICR mouse at 50 mg/kg, po measured upto 24 hrs by LC-MS/MS analysis; assay type: ADME, organism-based; design: route oral, dose 50 mg/kg, time <=24; conditions: in vivo; method in brief: as §2
Histamine H4 receptor [11] = biological target: T2, Histamine H4 receptor; experiment: Displacement of [3H]-histamine from recombinant human histamine H4 receptor expressed in CHO-K1 cell membranes measured after 30 mins by microbeta scintillation counting method; design: species or system Cell membrane

Histamine H1 receptor (Homo sapiens), sequence (P35367 whole entry): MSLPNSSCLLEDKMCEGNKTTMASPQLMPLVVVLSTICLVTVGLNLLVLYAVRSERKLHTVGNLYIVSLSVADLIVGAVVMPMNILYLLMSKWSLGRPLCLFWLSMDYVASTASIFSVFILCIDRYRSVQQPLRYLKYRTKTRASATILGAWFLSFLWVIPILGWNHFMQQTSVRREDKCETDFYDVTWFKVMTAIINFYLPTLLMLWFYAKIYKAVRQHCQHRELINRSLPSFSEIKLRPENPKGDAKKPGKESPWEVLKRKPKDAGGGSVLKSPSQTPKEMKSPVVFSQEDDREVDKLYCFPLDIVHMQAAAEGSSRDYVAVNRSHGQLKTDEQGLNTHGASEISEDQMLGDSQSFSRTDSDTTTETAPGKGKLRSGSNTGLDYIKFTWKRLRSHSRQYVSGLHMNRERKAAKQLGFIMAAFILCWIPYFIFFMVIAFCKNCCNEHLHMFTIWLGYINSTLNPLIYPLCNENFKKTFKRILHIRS

pIC50 (Histamine H4 receptor [2]): 6.16 | AUC at 24 h [3]: 5400 ng·h/mL | pIC50 (Histamine H4 receptor [4]): 6.54 | pIC50 (Histamine H4 receptor [5]): 7.55 | Activity [6]: inactive | AUC at 24 h [7]: 251 ng·h/mL | Activity [9]: inactive | Cmax [10]: 7690 ng/mL | pIC50 (Histamine H4 receptor [11]): 7.57
Structure (SMILES): CNC1CN(c2nc3ncc(Br)cc3n3nnnc23)C1
Activity (Mus musculus [1]): Active | inhibition in vivo at 50 mg/kg (Mus musculus [8]): 100%

Reference: ChEMBL document CHEMBL4765239, “Discovery of a Novel Highly Selective Histamine H4 Receptor Antagonist for the Treatment of Atopic Dermatitis” (J Med Chem, 2018)
